Source: ChEMBL document CHEMBL1121581, “4-Piperazinyl-10H-thieno[2,3-b][1,5]benzodiazepines as potential neuroleptics” (J Med Chem, 1980)

Tests used:
[1] = system: Mus musculus; test: Hypothermia in mice after peroral administration; format: functional
[2] = Lethal dose in mice after perorla administration; format: toxicity, organism-based; settings: mouse, in vivo, po
[3] = system: Rattus norvegicus; test: Compound was assessed for its ability to block a conditioned avoidance response; Dose administered intraperitoneally is 50 mg/kg; no significant effect (0-25%block); format: functional; settings: route intraperitoneal
[4] = system: Rattus norvegicus; test: Compound was assessed for its ability to block a conditioned avoidance response; Dose administered perorally is 20 mg/kg; 76-99%block; format: functional; settings: route oral
Outline: (§1)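 Lilly Wistar rats (120–130 g) trained in a shuttle box to cross on a 5-s buzzer, with mild shock if no response within 1 s of buzzer end. Only rats with a high conditioned response were used. Groups of five were dosed orally 1 h 50 min before the session, then habituated 10 min and tested 20 min. Shocks were scored as % of stimuli and graded 0–5.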

[5] = system: Rattus norvegicus; test: Compound was assessed for its ability to produce catalepsy in rats; Dose administered perorally is 10 mg/kg; Group score is 4-7; format: functional; settings: route oral
Outline: (§2)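 Groups of eight Lilly Wistar rats (180–190 g) were dosed orally, then checked at 0.5, 1, 1.5, 2, 3, 4 and 5 h. Front paws were placed on a 1.5-cm rod 7 cm above the table, and hold time was recorded up to 20 min. Each rat was scored 0–5 and its maximum scores were summed per group (maximum 40), then graded 0–4.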

[6] = system: Rattus norvegicus; test: Compound was assessed for its ability to block a conditioned avoidance response; Dose administered perorally is 10 mg/kg; 31-50%block; format: functional; settings: route oral; outline: as §1
[7] = system: Rattus norvegicus; test: Compound was assessed for its ability to produce catalepsy in rats; Dose administered perorally is 50 mg/kg; Group score is 0-3; format: functional; settings: route oral; outline: as §2
[8] = system: Rattus norvegicus; test: Ability to block a conditioned avoidance response; Dose administered perorally is 50 mg/kg.; format: functional; settings: route oral; outline: as §1
[9] = system: Rattus norvegicus; test: Compound was assessed for its ability to block a conditioned avoidance response; Dose administered perorally is 10 mg/kg; no significant effect (0-25%block); format: functional; settings: route oral; outline: as §1
[10] = system: Rattus norvegicus; test: Compound was assessed for its ability to produce catalepsy in rats; Dose administered perorally is 20 mg/kg; Group score is 8-15; format: functional; settings: route oral; outline: as §2
[11] = system: Rattus norvegicus; test: Compound was assessed for its ability to block a conditioned avoidance response; Dose administered perorally is 10 mg/kg; 26-30%block; format: functional; settings: route oral; outline: as §1
[12] = system: Rattus norvegicus; test: Compound was assessed for its ability to produce catalepsy in rats; Dose administered perorally is 50 mg/kg; Group score is 4-7; format: functional; settings: route oral; outline: as §2
[13] = system: Rattus norvegicus; test: Compound was assessed for its ability to block a conditioned avoidance response; Dose administered perorally is 50 mg/kg; 26-30%block; format: functional; settings: route oral; outline: as §1
[14] = system: Rattus norvegicus; test: Compound was assessed for its ability to block a conditioned avoidance response; Dose administered perorally is 40 mg/kg; 26-30%block; format: functional; settings: route oral; outline: as §1
[15] = system: Rattus norvegicus; test: Compound was assessed for its ability to block a conditioned avoidance response; Dose administered perorally is 25 mg/kg; no significant effect (0-25%block); format: functional; settings: route oral; outline: as §1
[16] = system: Rattus norvegicus; test: Compound was assessed for its ability to block a conditioned avoidance response; Dose administered perorally is 10 mg/kg; 51-75%block; format: functional; settings: route oral; outline: as §1
[17] = system: Rattus norvegicus; test: Compound was assessed for its ability to produce catalepsy in rats; Dose administered perorally is 10 mg/kg; Group score is 8-15; format: functional; settings: route oral; outline: as §2
[18] = system: Rattus norvegicus; test: Compound was assessed for its ability to block a conditioned avoidance response; Dose administered perorally is 2.5 mg/kg; 31-50%block; format: functional; settings: route oral; outline: as §1
[19] = system: Rattus norvegicus; test: Compound was assessed for its ability to produce catalepsy in rats; Dose administered perorally is 2.5 mg/kg; Group score is 31-40; format: functional; settings: route oral; outline: as §2

| SMILES | EDmin [1] | LD50 [2] | Activity [8] | also measured |
| --- | --- | --- | --- | --- |
| CCc1cc2c(s1)Nc1ccc(F)cc1N=C2N1CCN(c2ccccc2)CC1 | >400 mg/kg | > 400 mg/kg |  | Activity [3]: 0 |
| CCc1cc2c(s1)Nc1ccc(F)cc1N=C2N1CCN(CCO)CC1 | 50 mg/kg | 400 mg/kg |  | Activity [4]: 4; Activity [5]: 1 |
| CCc1cc2c(s1)Nc1ccccc1N=C2N1CCN(CC)CC1 | 50 mg/kg | 200 mg/kg |  | Activity [6]: 2; Activity [5]: 1 |
| CCc1cc2c(s1)Nc1ccc(Cl)cc1N=C2N1CCNCC1 | 50 mg/kg | > 400 mg/kg | 0 | Activity [7]: 0 |
| CCc1cc2c(s1)Nc1ccc(S(C)(=O)=O)cc1N=C2N1CCN(C)CC1 | >400 mg/kg | > 400 mg/kg | 0 |  |
| CCCN1CCN(C2=Nc3ccccc3Nc3sc(CC)cc32)CC1 | 25 mg/kg | > 200 mg/kg |  | Activity [9]: 0; Activity [10]: 2 |
| CN1CCN(C2=Nc3cc(F)ccc3Nc3sc(-c4ccccc4)cc32)CC1 | 50 mg/kg | > 400 mg/kg | 0 | Activity [7]: 0 |
| CN1CCN(C2=Nc3cc(F)ccc3Nc3sc(C(C)(C)C)cc32)CC1 | 12.5 mg/kg | > 400 mg/kg |  | Activity [11]: 1; Activity [5]: 1 |
| CCc1cc2c(s1)Nc1ccc(Cl)cc1C(N1CCN(C)CC1)=N2 | 50 mg/kg | > 100 mg/kg | 0 |  |
| CCc1cc2c(s1)Nc1cc(F)cc(F)c1N=C2N1CCN(C)CC1 | 25 mg/kg | 600 mg/kg |  | Activity [12]: 1; Activity [13]: 1 |
| CC(=O)c1cc2c(s1)Nc1ccccc1C(N1CCN(C)CC1)=N2 | 200 mg/kg | > 400 mg/kg |  | Activity [14]: 1 |
| Cc1cc2c(s1)Nc1ccc(F)cc1N=C2N1CCNCC1 | 100 mg/kg | 400 mg/kg |  | Activity [13]: 1 |
| CCc1cc2c(s1)Nc1ccc(SC)cc1N=C2N1CCN(C)CC1 | 100 mg/kg | > 200 mg/kg | 0 |  |
| CCc1cc2c(s1)Nc1ccc(F)cc1N=C2N1CCN(c2cccc(Cl)c2)CC1 | >400 mg/kg | > 400 mg/kg |  | Activity [3]: 0 |
| CCOC(=O)N1CCN(C2=Nc3cc(F)ccc3Nc3sc(CC)cc32)CC1 | 100 mg/kg | > 800 mg/kg | 0 | Activity [7]: 0 |
| CCc1cc2c(s1)Nc1ccc(F)cc1N=C2N1CCOCC1 | >400 mg/kg | > 400 mg/kg | 0 |  |
| CCc1cc2c(s1)Nc1ccccc1N=C2N1CCNCC1 | 100 mg/kg | 800 mg/kg | 0 |  |
| CCc1cc2c(s1)Nc1ccc(S(=O)(=O)N(C)C)cc1N=C2N1CCN(C)CC1 | >800 mg/kg | > 800 mg/kg | 0 |  |
| CCc1cc2c(s1)Nc1ccccc1C(N1CCN(C)CC1)=N2 | 100 mg/kg | > 200 mg/kg |  | Activity [15]: 0 |
| Cc1cc2c(s1)Nc1ccc(F)cc1N=C2N1CC[N+](C)([O-])CC1 | 6.25 mg/kg | 200 mg/kg |  | Activity [16]: 3; Activity [17]: 2 |
| CCc1cc2c(s1)Nc1ccc(F)cc1N=C2NCCN1CCOCC1 | 200 mg/kg | 400 mg/kg |  | Activity [3]: 0 |
| CN(C)CCCN1c2ccccc2Sc2ccc(Cl)cc21 [CHLORPROMAZINE] | 6.25 mg/kg | 400 mg/kg |  | Activity [16]: 3; Activity [5]: 1 |
| OCCN1CCN(CC/C=C2\c3ccccc3Sc3ccc(C(F)(F)F)cc32)CC1 [E-FLUPENTIXOL] | >400 mg/kg | > 400 mg/kg |  | Activity [7]: 0; Activity [13]: 1 |
| OCCN1CCN(CC/C=C2/c3ccccc3Sc3ccc(C(F)(F)F)cc32)CC1 [Z-FLUPENTIXOL] | 3 mg/kg | 300 mg/kg |  | Activity [18]: 2; Activity [19]: 4 |
